This is an account of results in ChEMBL document CHEMBL4261635, “Simplified lipid II-binding antimicrobial peptides: Design, synthesis and antimicrobial activity of bioconjugates of nisin rings A and B with pore-forming peptides” (2018).

Values after ≈ are worked out from the molar mass of the structure shown. Active and inactive are the calls of the source. No cut-off for these calls is given here. Where a SMILES comes first, the peptide text is derived from it. [ ]: non-standard residue; d: D form. Nspe = C[C@H](NCC(=O)O)c1ccccc1; Nlys = NCCCCNCC(=O)O Some results are limits rather than exact numbers.

The test system of assay [1] is Micrococcus luteus. Kind of assay: Antibacterial activity against Micrococcus luteus after 20 hrs by broth microdilution assay. In kind it is functional. A digest of the protocol:
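Two-fold serial dilution in Nutrient Broth No. 2 containing 1% DMSO, from 0.60 mM stocks (sterile water, 1% DMSO, sonicated 30 s). Each well received 10 μL overnight M. luteus culture adjusted to OD 0.817 (of a 1 in 10 dilution), 250 μL final volume. Sealed, incubated 20 h at 37 °C, then OD read. MIC is the lowest concentration with no visible growth by eye.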
On the technique in general: In broth dilution the organism is exposed to a series of concentrations in liquid medium.

The subject of assay [2] is Pseudomonas aeruginosa. Kind of assay: Antibacterial activity against Pseudomonas aeruginosa at 1 mg/ml after 48 hrs by agar well diffusion method. In kind it is functional, organism-based. A digest of the protocol:
(§1)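 Compounds dissolved at 1 mg/mL in sterile water; 25 μL placed in 8 mm wells punched in LB agar plates spread with 100 μL overnight culture (grown at 37 °C in Nutrient Broth No. 2 with shaking). Plates incubated 48 h at 37 °C (M. luteus initially at 30 °C, later 37 °C); activity scored as a visible zone of growth inhibition.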
On the technique in general: Agar diffusion results depend on both activity and mobility in agar.

Assay [3] has as its system Escherichia coli. The assay is described as follows: Antibacterial activity against Escherichia coli at 1 mg/ml after 48 hrs by agar well diffusion method. In kind it is functional, organism-based. A digest of the protocol: as §1
In assay [4] the test system is Micrococcus luteus. The assay is described as follows: Antibacterial activity against Micrococcus luteus at 1 mg/ml after 48 hrs by agar well diffusion method. In kind it is functional, organism-based. A digest of the protocol:
as §1

By MIC is commonly meant the lowest concentration that inhibits growth of the organism. Read a high MIC as a less susceptible organism. For `C[C@@H](c1ccccc1)N(CC(N)=O)C(=O)CN(C(=O)CN(CCCCN)C(=O)CN(C(=O)CN(C(=O)CN(CCCCN)C(=O)CN(C(=O)CN(C(=O)CN(CCCCN)C(=O)CN(C(=O)CN(C(=O)CNCCCCN)[C@@H](C)c1ccccc1)[C@@H](C)c1ccccc1)[C@@H](C)c1ccccc1)[C@@H](C)c1ccccc1)[C@@H](C)c1ccccc1)[C@@H](C)c1ccccc1)[C@@H](C)c1ccccc1` (H-[Nlys][Nspe][Nspe][Nlys][Nspe][Nspe][Nlys][Nspe][Nspe][Nlys][Nspe][Nspe]-NH2), the minimal inhibitory concentration (MIC) in assay [1] was found to be 1.5 µM (≈ 2.73 µg/mL). In other words, the single-digit micromolar range.
In assay [1], `C#CCNC(=O)[C@H](CCCCN)NC(=O)[C@@H]1CS[C@@H](C)[C@H](NC(=O)[C@@H]2CSC[C@H](NC(=O)/C(=C/C)NC(=O)[C@@H](N)[C@@H](C)CC)C(=O)N[C@@H]([C@@H](C)CC)C(=O)NC(=C)C(=O)N[C@@H](CC(C)C)C(=O)N2)C(=O)N2CCC[C@H]2C(=O)NCC(=O)N1` yielded an MIC of more than 12 µM. Further, the result in assay [2] and in assay [3] was inactive. Also, the result in assay [4] was Active.
`C=C1NC(=O)[C@H]([C@@H](C)CC)NC(=O)[C@@H](NC(=O)/C(=C/C)NC(=O)[C@@H](N)[C@@H](C)CC)CSC[C@@H](C(=O)N[C@@H]2C(=O)N3CCC[C@H]3C(=O)NCC(=O)N[C@H](C(=O)N[C@@H](CCCCN)C(=O)NCc3cn(CCCC[C@H](N)C(=O)NCCOCCOCCOCCOCCC(=O)N[C@H](C(=O)N[C@@H](CC(=O)O)C(=O)N[C@@H](Cc4c[nH]c5ccccc45)C(=O)N[C@@H](CCCCN)C(=O)N[C@@H](CCCCN)C(=O)N[C@@H](CC(C)C)C(=O)N[C@@H](CC(C)C)C(=O)N[C@@H](CC(=O)O)C(=O)N[C@@H](C)C(=O)N[C@@H](C)C(=O)N[C@@H](CCCCN)C(=O)N[C@@H](CCC(N)=O)C(=O)N[C@H](C(=O)N[C@@H](CC(C)C)C(N)=O)[C@@H](C)CC)[C@@H](C)CC)nn3)CS[C@H]2C)NC(=O)[C@H](CC(C)C)NC1=O` returned an MIC in assay [1] of 3 µM (≈ 9.73 µg/mL). For the same compound, the outcome in assay [2] and in assay [3] was inactive. Also, the result in assay [4] was Active.
In assay [1], `C=C(NC(=O)[C@@H](NC(=O)[C@H](Cc1cnc[nH]1)NC(=O)[C@@H](NC(=O)[C@H](CO)NC(=O)[C@@H]1CS[C@@H](C)[C@@H]2NC(=O)[C@H](C)NC(=O)[C@@H](NC(=O)[C@H](CCCCN)NC(=O)[C@H](CCSC)NC(=O)[C@H](CC(N)=O)NC(=O)[C@@H]3CS[C@@H](C)[C@H](NC(=O)[C@H](CCCCN)NC(=O)[C@@H]4CS[C@@H](C)[C@H](NC(=O)[C@@H]5CSC[C@H](NC(=O)/C(=C/C)NC(=O)[C@@H](N)[C@@H](C)CC)C(=O)N[C@@H]([C@@H](C)CC)C(=O)NC(=C)C(=O)N[C@@H](CC(C)C)C(=O)N5)C(=O)N5CCC[C@H]5C(=O)NCC(=O)N4)C(=O)NCC(=O)N[C@@H](C)C(=O)N[C@@H](CC(C)C)C(=O)N[C@@H](CCSC)C(=O)NCC(=O)N3)[C@H](C)SC[C@H](NC2=O)C(=O)N[C@@H](CC(N)=O)C(=O)N1)[C@@H](C)CC)C(C)C)C(=O)N[C@@H](CCCCN)C(=O)O` had an MIC of 0.0234 µM (≈ 0.0779 µg/mL). Moreover, the result in assay [2] and in assay [3] was inactive. For the same compound, in assay [4], the outcome was Active.
In turn, `CC[C@H](C)[C@H](N)C(=O)N[C@@H](CC(=O)O)C(=O)N[C@@H](Cc1c[nH]c2ccccc12)C(=O)N[C@@H](CCCCN)C(=O)N[C@@H](CCCCN)C(=O)N[C@@H](CC(C)C)C(=O)N[C@@H](CC(C)C)C(=O)N[C@@H](CC(=O)O)C(=O)N[C@@H](C)C(=O)N[C@@H](C)C(=O)N[C@@H](CCCCN)C(=O)N[C@@H](CCC(N)=O)C(=O)N[C@H](C(=O)N[C@@H](CC(C)C)C(N)=O)[C@@H](C)CC` (H-IDWKKLLDAAKQIL-NH2) yielded an MIC in assay [1] of 1.5 µM (≈ 2.48 µg/mL). Moreover, the result in assay [2] and in assay [3] was inactive. For the same compound, in assay [4], the result was Active.
Consider `NC[C@H]1O[C@H](O[C@H]2[C@H](O)[C@@H](O[C@H]3O[C@H](CO)[C@@H](O)[C@H](N)[C@H]3O)[C@H](N)C[C@@H]2N)[C@H](O)[C@@H](O)[C@@H]1O`, for which the outcome in assay [2], in assay [3] and in assay [4] was Active.
Consider `CC[C@H](C)[C@H](NC(=O)CN)C(=O)NCC(=O)N[C@@H](CCCCN)C(=O)N[C@@H](Cc1ccccc1)C(=O)N[C@@H](CC(C)C)C(=O)N[C@@H](CCCCN)C(=O)N[C@@H](CCCCN)C(=O)N[C@@H](C)C(=O)N[C@@H](CCCCN)C(=O)N[C@@H](CCCCN)C(=O)N[C@@H](Cc1ccccc1)C(=O)NCC(=O)N[C@@H](CCCCN)C(=O)N[C@@H](C)C(=O)N[C@@H](Cc1ccccc1)C(=O)N[C@H](C(=O)N[C@@H](CCCCN)C(=O)N[C@H](C(=O)N[C@@H](CC(C)C)C(=O)N[C@@H](CCCCN)C(=O)N[C@@H](CCCCN)C(N)=O)[C@@H](C)CC)C(C)C` [PEXIGANAN] (H-GIGKFLKKAKKFGKAFVKILKK-NH2), for which the MIC in assay [1] was found to be 0.75 µM (≈ 1.86 µg/mL).
